Measurements as given in ChEMBL document CHEMBL1127578, “Phospholipase C inhibitors: a new class of cytotoxic agents” (J Med Chem, 1994).
Converted amounts (≈) assume the structure as drawn.

Assays:
[1] = Inhibitory activity against phospholipase C isolated from human melanoma
In short: (§1)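 PI-specific PLC partially purified from RPMI 7272 human melanoma xenografts in nude mice (Q-Sepharose then heparin-Sepharose, 0.35 M NaCl eluate), 20–30 μg protein. Enzyme preincubated with compound 5 min at 37 °C in 25 mM imidazole pH 7.2, 100 mM KCl, 1 mM CaCl2, 0.8 mg/mL deoxycholate. Reaction started with 1 mM phosphatidylinositol, run 15 min at 37 °C, stopped with EDTA.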

[2] = pKa value was determined; format: physicochemical
[3] = Inhibitory activity against phospholipase C isolated from human melanoma; IN-Inactive; in short: as §1

SMILES | IC50 [1] [µg/mL] | pKa [2] | IC50 [3]
CCCCCCCCCCCCOc1ccc2oc(=O)c([N+](=O)[O-])cc2c1 | 68.6 (≈ 183 µM) | – | –
C=CCCCCCCCCOc1ccc2oc(=O)c([N+](=O)[O-])cc2c1 | 45.1 (≈ 131 µM) | – | –
COc1cccc(NC2Oc3ccccc3C=C2[N+](=O)[O-])c1 (stereo unspecified) | 6.6 (≈ 22.1 µM) | 4.2 | –
O=[N+]([O-])C1=Cc2ccccc2OC1Nc1ccc([N+](=O)[O-])cc1 (stereo unspecified) | 14.4 (≈ 46 µM) | 1 | –
CC(=O)Oc1ccc2oc(=O)c([N+](=O)[O-])cc2c1 | 16 (≈ 64.2 µM) | – | –
O=c1oc2ccccc2cc1[N+](=O)[O-] | 16.1 (≈ 84.2 µM) | – | –
COc1ccc(NC2Oc3ccccc3C=C2[N+](=O)[O-])cc1 (stereo unspecified) | 12.9 (≈ 43.2 µM) | 5.31 | –
O=c1oc2ccc(OCCCCCCCCO)cc2cc1[N+](=O)[O-] | 9.6 (≈ 28.6 µM) | – | –
O=[N+]([O-])C1=Cc2ccccc2OC1Nc1ccccc1[N+](=O)[O-] (stereo unspecified) | 6 (≈ 19.2 µM) | -0.26 | –
O=c1oc2cc(O)ccc2cc1[N+](=O)[O-] | – | – | Not Active
CC(=O)Oc1ccc2cc([N+](=O)[O-])c(=O)oc2c1 | – | – | Not Active
CCCCCCCOc1ccc2oc(=O)c([N+](=O)[O-])cc2c1 | – | – | Not Active
O=[N+]([O-])C1=Cc2ccccc2OC1N1CCOCC1 (stereo unspecified) | 5 (≈ 19.1 µM) | 8.33 | –
O=c1oc2ccc(O)cc2cc1[N+](=O)[O-] | 10.9 (≈ 52.6 µM) | – | –
COc1ccccc1NC1Oc2ccccc2C=C1[N+](=O)[O-] (stereo unspecified) | 4.5 (≈ 15.1 µM) | 2.52 | –
CCCCCCCCCCOc1ccc2oc(=O)c([N+](=O)[O-])cc2c1 | – | – | Not Active

SMILES | IC50 [1] [µg/mL] | pKa [2] | IC50 [3]
C=CCCCCCCCCC(=O)Oc1ccc2oc(=O)c([N+](=O)[O-])cc2c1 | 3.2 (≈ 8.57 µM) | – | –
CCCCCCCCCCCCCCCC(=O)Oc1ccc2oc(=O)c([N+](=O)[O-])cc2c1 | 28.5 (≈ 64 µM) | – | –
COc1ccc2oc(=O)c([N+](=O)[O-])cc2c1 | 31 (≈ 140 µM) | – | –
O=[N+]([O-])C1=Cc2ccccc2OC1n1cccn1 (stereo unspecified) | 21 (≈ 86.3 µM) | 2.48 | –
CCCCCCOc1ccc2oc(=O)c([N+](=O)[O-])cc2c1 | – | – | Not Active
CCCCCCCCCCCCCCCC(=O)Oc1ccc2cc([N+](=O)[O-])c(=O)oc2c1 | – | – | Not Active
CC(C)Oc1ccc2oc(=O)c([N+](=O)[O-])cc2c1 | 23.5 (≈ 94.3 µM) | – | –
O=[N+]([O-])C1=Cc2ccccc2OC1Nc1ccccc1 (stereo unspecified) | 11.7 (≈ 43.6 µM) | 4.4 | –
CCCCCCCC(=O)Oc1cccc2cc([N+](=O)[O-])c(=O)oc12 | 17 (≈ 51 µM) | – | –
CCCCCCCC(=O)Oc1ccc2oc(=O)c([N+](=O)[O-])cc2c1 | 4.3 (≈ 12.9 µM) | – | –
CCCCOc1ccc2oc(=O)c([N+](=O)[O-])cc2c1 | 33.9 (≈ 129 µM) | – | –
O=[N+]([O-])C1=Cc2ccccc2OC1Nc1cccc([N+](=O)[O-])c1 (stereo unspecified) | 7.5 (≈ 23.9 µM) | 2.47 | –
O=c1oc2c(O)cccc2cc1[N+](=O)[O-] | 24.8 (≈ 120 µM) | – | –
CCCCCCCC(=O)Oc1ccc2cc([N+](=O)[O-])c(=O)oc2c1 | – | – | Not Active
CC(=O)Oc1cccc2cc([N+](=O)[O-])c(=O)oc12 | 36 (≈ 144 µM) | – | –
CCCCCCCCCCCCCCCC(=O)Oc1cccc2cc([N+](=O)[O-])c(=O)oc12 | 47 (≈ 105 µM) | – | –
